Source: ChEMBL document CHEMBL1126163, “Decreased histamine release by luteinizing hormone-releasing hormone antagonists obtained upon translocation of the cationic amino acid from position 8 to position 7” (1992)
Converted amounts (≈) assume the structure as drawn. Where a SMILES comes first, the peptide text is derived from it. [ ]: non-standard residue; d: D form. The star is where a group is joined. dPhe(4-Cl) = N[C@H](Cc1ccc(Cl)cc1)C(=O)O; d2Nal = N[C@H](Cc1ccc2ccccc2c1)C(=O)O; Lys(iPr) = CC(C)NCCCC[C@H](N)C(=O)O; d3Pal = N[C@H](Cc1cccnc1)C(=O)O; Nicotinoyl = O=C(c1cccnc1)*

Tests used:
Rattus norvegicus [1] = organism: Rattus norvegicus; assay: In vitro histamine release from isolated rat mast cells.; assay type: functional; conditions: read-out: ED50 (the source's name)
Method in brief: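 Histamine release from rat mast cells in vitro, run in duplicate with mast cells from three different rats. LHRH and Nal-Arg standards were included with each set of analogues. The read-out was the ED50 in μg/mL, reported as mean ± SEM.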

Rattus norvegicus [2] = organism: Rattus norvegicus; assay: Compound was evaluated for its ovulating activity in anti-ovulatory assay (AOA) by using 10 rats at the dose of 2 microgram; assay type: functional
Method in brief: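 Standard antiovulatory assay in 4-day cycling female rats, 10 rats per dose group. Each analogue was given at the stated dose in μg per rat, and the read-out was the number of rats ovulating out of 10.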

| EC50 (Rattus norvegicus [1]) [µg/mL] | SMILES | AOA (Rattus norvegicus [2]) |
| --- | --- | --- |
| 70 (≈ 40.9 µM) | CC(=O)N[C@H](Cc1ccc2ccccc2c1)C(=O)N[C@H](Cc1ccc(Cl)cc1)C(=O)N[C@H](Cc1cccnc1)C(=O)N[C@@H](CO)C(=O)N[C@@H](CCCCNC(=O)c1ccccn1)C(=O)N[C@H](CCCCNC(=O)c1ccccn1)C(=O)N[C@@H](CCCCNC(C)C)C(=O)N[C@@H](CCCCNC(=O)c1cccnc1)C(=O)N1CCC[C@H]1C(=O)N[C@H](C)C(N)=O | 8 |
| 2.4 (≈ 1.63 µM) | CC(=O)N[C@H](Cc1ccc2ccccc2c1)C(=O)N[C@H](Cc1ccc(Cl)cc1)C(=O)N[C@H](Cc1c[nH]c2ccccc12)C(=O)N[C@@H](CO)C(=O)N[C@@H](Cc1ccc(O)cc1)C(=O)N[C@H](CCCN=C(N)N)C(=O)N[C@@H](CCCN=C(N)N)C(=O)N[C@@H](CC(C)C)C(=O)N1CCC[C@H]1C(=O)N[C@H](C)C(N)=O | 10 |
| > 300 | CC(=O)N[C@H](Cc1ccc2ccccc2c1)C(=O)N[C@H](Cc1ccc(Cl)cc1)C(=O)N[C@H](Cc1cccnc1)C(=O)N[C@@H](CO)C(=O)N[C@@H](CCCCNC(=O)c1cccnc1)C(=O)N[C@H](CCCCNC(=O)c1cccnc1)C(=O)N[C@@H](CC(C)C)C(=O)N[C@@H](CCCCNC(C)C)C(=O)N1CCC[C@H]1C(=O)N[C@H](C)C(N)=O [Antide] (Ac-[d2Nal][dPhe(4-Cl)][d3Pal]SK(Nicotinoyl)[dK](Nicotinoyl)L[Lys(iPr)]P[dA]-NH2) | – |
| 0.1 (≈ 0.0681 µM) | CC(=O)N[C@H](Cc1ccc2ccccc2c1)C(=O)N[C@H](Cc1ccc(Cl)cc1)C(=O)N[C@H](Cc1c[nH]c2ccccc12)C(=O)N[C@@H](CO)C(=O)N[C@@H](Cc1ccc(O)cc1)C(=O)N[C@H](CCCN=C(N)N)C(=O)N[C@@H](CC(C)C)C(=O)N[C@@H](CCCN=C(N)N)C(=O)N1CCC[C@H]1C(=O)N[C@H](C)C(N)=O (Ac-[d2Nal][dPhe(4-Cl)][dW]SY[dR]LRP[dA]-NH2) | – |
